A3A deaminase – APOBEC3A ssDNA deaminase inhibitors, primary screen, selectivity assay for APOBEC3G inhibitor project, biochemical, FAM/TAMRA oligo cleavage fluorescence | DNA dC->dU-editing enzyme APOBEC-3A (Homo sapiens), P31941 | recombinant A3A, FAM/TAMRA ssDNA deamination fluorescence | inhibition, % at 20 µM | actives 0.41% (n = 330,000) | AID 493011, 2011;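 active = at least 40% inhibition at 20 µM here, with at most 30% in a related deaminase screen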
Target sequence (P31941 whole entry, looked up): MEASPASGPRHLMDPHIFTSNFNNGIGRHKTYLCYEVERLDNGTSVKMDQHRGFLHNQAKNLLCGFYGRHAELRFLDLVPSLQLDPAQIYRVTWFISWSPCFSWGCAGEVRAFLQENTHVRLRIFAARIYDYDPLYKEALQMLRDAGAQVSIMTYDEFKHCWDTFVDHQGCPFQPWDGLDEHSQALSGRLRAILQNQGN
APOBEC3G inh – APOBEC3G DNA deaminase inhibitors, primary screen, biochemical, fluorescence, single-stranded DNA substrate, uHTS | DNA dC->dU-editing enzyme APOBEC-3G (Homo sapiens), Q9HC16 | recombinant A3G, ssDNA deamination FAM/TAMRA fluorescence | inhibition, % at 20 µM | actives 0.28% (n = 330,000) | AID 493012, 2011;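 active = inhibition of at least 40% at 20 µM, with no more than 30% in the related APOBEC3A deaminase screen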
Target sequence (Q9HC16 whole entry, looked up): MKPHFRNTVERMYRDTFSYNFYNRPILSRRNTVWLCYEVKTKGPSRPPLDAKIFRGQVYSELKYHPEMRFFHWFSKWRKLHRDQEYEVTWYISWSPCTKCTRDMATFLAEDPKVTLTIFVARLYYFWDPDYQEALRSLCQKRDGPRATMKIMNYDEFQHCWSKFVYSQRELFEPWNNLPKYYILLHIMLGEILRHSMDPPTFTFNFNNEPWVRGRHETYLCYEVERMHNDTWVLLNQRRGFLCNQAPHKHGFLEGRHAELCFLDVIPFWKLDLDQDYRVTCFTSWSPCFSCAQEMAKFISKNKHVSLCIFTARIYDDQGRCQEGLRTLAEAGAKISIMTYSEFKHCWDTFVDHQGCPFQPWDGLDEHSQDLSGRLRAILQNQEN
FN deposit inh – inhibitors of fibronectin matrix deposition, primary screen, AH1F cells, Alexa488-fibronectin fluorescence, plate reader. AH1F fibroblasts, overnight. inhibition, % at 12.6 µM. actives 0.086% (n = 350,000). AID 743247, 2014;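 active = mean inhibition across replicates of 30% or more, regardless of how many single replicates reach that level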
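Material: AH1F fibroblasts assembling fluorescent fibronectin matrix; amount: 10000 AH1F cells/well; medium: DMEM, 2% serum; reagent: Alexa488-fibronectin, 24 nM final in well; dosing: single compound dose, delivered by pin transfer; incubation: 1 h adhesion, overnight exposure; detection: fluorescence after three HBSS washes, excitation 485 nm, emission 525 nm; measure: fibronectin deposition inhibition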
ABHD5 PLIN5 PPI – ABHD5-PLIN5 interaction inhibitors, primary screen, cell lysate, split luciferase complementation, luminescence | Split G. princeps luciferase complementation, 4 h | inhibition, % at 4 µM | actives 0.78% (n = 360,000);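 active = inhibition above the mean inhibition across every tested compound plus 3 SD, cut at about 22% in these data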
Each line names hits and unclear results; the compound was inactive in the other large screens; ! = not active in a repeat. Hits are enriched below; roughly 1.2% of the tested compounds scored in any of these assays.

CCN(Cc1ccncc1)C(=O)c1ccc2c(c1)S(=O)(=O)c1ccccc1C2=O	FN deposit inh 39.0
OCc1nc2ccccc2n1CCOc1ccccc1	none
CN(CCCCCC(=O)/C=N/O)Cc1ccccc1	none
CCOc1ccc(-c2c(C(=O)N/N=C/c3ccco3)nnn2-c2nonc2N)cc1	none
COc1cccc(C#Cc2ccc3c(c2)[C@H]2[C@H](CCN2S(=O)(=O)c2cccc(OC)c2)[C@H](CO)N3)c1	none (no result: A3A deaminase, APOBEC3G inh, ABHD5 PLIN5 PPI)
Cc1ccc(NC(=O)CN2C(=O)S/C(=C\c3cccn3-c3cccc(C(=O)O)c3)C2=O)cc1C	none
Cc1oc2ccc(O)cc2c1C(=O)c1ccc(Br)cc1	FN deposit inh 34.3
COCC(=O)Nc1ccc2c(c1)OC[C@H](C)N(CC1CC1)C[C@@H](C)[C@@H](OC)CN(C)C2=O	none (no result: A3A deaminase, APOBEC3G inh, ABHD5 PLIN5 PPI)
CCN1/C(=C/c2ccc3cc(C)ccc3[n+]2CC)Sc2cc(C)ccc21	none (no result: A3A deaminase, APOBEC3G inh)
COc1ccc(NC(=O)N(C)C[C@@H]2Oc3c(NS(=O)(=O)c4ccc(F)cc4)cccc3C(=O)N([C@@H](C)CO)C[C@H]2C)cc1	none (no result: A3A deaminase, APOBEC3G inh, ABHD5 PLIN5 PPI)
CCOc1ccc(NC(=O)C2CC(=O)N(Cc3ccco3)C2)cc1 (configuration not stated)	none
O=C(N[C@H]1C=C[C@@H](CC(=O)N2CCCCC2)O[C@H]1CO)c1ccc2c(c1)OCO2	none (no result: A3A deaminase, APOBEC3G inh, ABHD5 PLIN5 PPI)
COC(=O)CN1C(=O)S/C(=C/c2ccc(N3CCCCC3)o2)C1=O	ABHD5 PLIN5 PPI 27.3
C=CCn1c(SC(F)F)nc2scc(-c3ccco3)c2c1=O	FN deposit inh 37.2
COc1cccc(CN(C)C[C@H]2OCc3ccccc3-c3c(n(C)c4ccccc34)C(=O)N([C@H](C)CO)C[C@@H]2C)c1	none (no result: A3A deaminase, APOBEC3G inh, ABHD5 PLIN5 PPI)
CCC(=O)N(C)C[C@@H]1Oc2cc(-c3cncnc3)ccc2S(=O)(=O)N([C@H](C)CO)C[C@H]1C	none (no result: A3A deaminase, APOBEC3G inh, ABHD5 PLIN5 PPI)
Cc1ccc(CSCC2Nc3ccc(C(=O)N4CCN(c5cccc(C)c5)C(C)C4)cc3NC2=O)cc1 (configuration not stated)	APOBEC3G inh 45.8 (no result: FN deposit inh, ABHD5 PLIN5 PPI)
C[C@H](NC(=O)C[C@H]1CC[C@@H]2[C@H](COC[C@H](O)CN2C(=O)Nc2cccc(F)c2)O1)c1ccccc1	none (no result: A3A deaminase, APOBEC3G inh, ABHD5 PLIN5 PPI)
COc1ccccc1-n1c(SCC(=O)NCc2ccc3c(c2)OCO3)nc2cc([N+](=O)[O-])ccc21	ABHD5 PLIN5 PPI 22.7
COc1ccc(NC(=S)Nc2ccc3nsnc3c2)cc1	ABHD5 PLIN5 PPI 23.1
COc1ccc(NC(=O)Nc2ccc3c(c2)CC(=O)N([C@H](C)CO)C[C@@H](C)[C@H](CN(C)S(=O)(=O)c2ccc(Cl)cc2)O3)cc1	none (no result: A3A deaminase, APOBEC3G inh, ABHD5 PLIN5 PPI)
O=S(=O)(O)c1cccc2c(N=Nc3ccc(O)c4ncccc34)cccc12	ABHD5 PLIN5 PPI 35.9 (no result: A3A deaminase, APOBEC3G inh, FN deposit inh)
CCCCCCCCCCCCCCCC[n+]1cccc(C(=O)N(CC)CC)c1	ABHD5 PLIN5 PPI 45.2!
O=C(c1cccnc1)N1C[C@H]2[C@@H](c3ccccc31)[C@H](CO)N2CC1CCCC1	FN deposit inh 32.2 (no result: A3A deaminase, APOBEC3G inh, ABHD5 PLIN5 PPI)
C=C1C(=O)C=C2CN(C(=O)c3ccccc3)[C@@](Cc3ccc(F)cc3)(C(=O)OC)[C@@H]12	ABHD5 PLIN5 PPI 74.9 (no result: FN deposit inh)
O=C(Cn1ncn2c(cc3ccccc32)c1=O)NCc1ccco1	ABHD5 PLIN5 PPI 29.3 (no result: FN deposit inh)
Cc1ccc(C(=O)Nc2cc(C(F)(F)F)ccc2-n2cncn2)o1	none
O=C(Nc1ccc(Br)c(C(F)(F)F)c1)c1ccc(C(F)(F)F)cc1	FN deposit inh 39.6
CCOC(=O)COc1ccccc1/C=C\[N+](=O)[O-]	ABHD5 PLIN5 PPI 62.2 (no result: A3A deaminase, APOBEC3G inh, FN deposit inh)
N=c1n(CCN2CCCCC2)c2ccccc2n1CC(=O)c1ccc(Cl)c(Cl)c1	ABHD5 PLIN5 PPI 22.0
COc1ccc2[nH]c(=O)c(CN(C3CCCCC3)C(c3nnnn3Cc3ccco3)C(C)C)cc2c1 (configuration not stated)	ABHD5 PLIN5 PPI 46.2 (no result: FN deposit inh)
O=C(O)c1cc(-c2ccco2)nc2ccc(Br)cc12	ABHD5 PLIN5 PPI 29.0! (no result: FN deposit inh)
CCC[C@@H](CN1CCC[C@H]1CN1C(N)=NC[C@@H]1Cc1ccccc1)N1C[C@@H]([C@H](C)CC)N(CCCC2CCCC2)C1=N	ABHD5 PLIN5 PPI 31.9 (no result: FN deposit inh)
C=CCN1C(=O)/C(=C/C(=O)OC)S/C1=N\NC(=O)c1ccccc1	ABHD5 PLIN5 PPI 22.6
CCCCN1/C(=C/c2cccc[n+]2C)Sc2cc(NC(C)=O)ccc21	none
CCCS(=O)(=O)c1nnnn1-c1cccc(OC)c1	ABHD5 PLIN5 PPI 42.8 (no result: A3A deaminase, APOBEC3G inh, FN deposit inh)
Oc1ccccc1-c1nc(NCCN2CCOCC2)c2ccccc2n1	ABHD5 PLIN5 PPI 22.3
CC1CCC(=NNC(=O)c2ccccc2-n2cccc2)CC1 (configuration not stated)	none
CC(C)CC#Cc1ccc2c(c1)O[C@@H](CN(C)C(=O)C1CC1)[C@H](C)CN([C@@H](C)CO)S2(=O)=O	none (no result: A3A deaminase, APOBEC3G inh, ABHD5 PLIN5 PPI)
CCn1c(C)nc2cc(C(=O)NN=Cc3ccc([N+](=O)[O-])cc3)ccc21	FN deposit inh 31.5
COC(=O)[C@@H]1C[C@]2(OC(=O)c3ccccc3)C=CC(=O)C[C@@H]2N1C(=O)OCc1ccccc1	ABHD5 PLIN5 PPI 45.4
C[C@@H](CN1CCC[C@H]1CN1C(N)=NC[C@@H]1Cc1ccccc1)N1C[C@@H](Cc2ccccc2)N(CCc2ccc(Cl)c(Cl)c2)C1=N	ABHD5 PLIN5 PPI 40.5 (no result: FN deposit inh)
COc1ccc(NC(=O)Cn2cc(C#N)c3ccccc32)cc1	none
O=C1N[C@H](Cc2ccccc2)COCn2nncc2CC[C@@H]1Cc1ccccc1	none (no result: A3A deaminase, APOBEC3G inh, ABHD5 PLIN5 PPI)
C=C1C(=O)CC2=C1[C@](Cc1ccc(F)cc1)(C(=O)OC)N(C(=O)c1ccccc1)C2	none (no result: A3A deaminase, APOBEC3G inh)
Cc1ccc(C)c(N(CC(=O)N/N=C/c2ccc(-c3ccc([N+](=O)[O-])cc3)o2)S(=O)(=O)c2ccccc2)c1	none (no result: FN deposit inh)
CN1CCN(c2ccc(Cl)cc2NC(=O)/C=C/c2cccc(F)c2)CC1	ABHD5 PLIN5 PPI 22.1
CN(C)CCCN(C(=O)COc1ccc(Cl)cc1)c1nc2cc3c(cc2s1)OCO3	ABHD5 PLIN5 PPI 23.1
Cc1cc(C)cc(Nc2nc(-c3ccc(S(=O)(=O)N4CCCC4)cc3)cs2)c1	none
CCC[C@@H](CN1CCC[C@H]1CN1C(N)=NC[C@H]1CC(C)C)N1C[C@@H](Cc2ccccc2)N(CCc2ccc(Cl)c(Cl)c2)C1=N	ABHD5 PLIN5 PPI 22.9
CNC(=O)/C(C#N)=C\c1ccc(CNS(=O)(=O)c2ccccc2)o1	none
CC(=O)N(C)C[C@@H]1Oc2cc(C#Cc3cccc(F)c3)ccc2S(=O)(=O)N([C@H](C)CO)C[C@H]1C	none (no result: A3A deaminase, APOBEC3G inh, ABHD5 PLIN5 PPI)
O=C(Nc1ccccc1F)N1CC(=O)N2[C@H](CO)[C@H](c3ccc(C#CC4CCCC4)cc3)[C@H]2C1	none (no result: A3A deaminase, APOBEC3G inh, ABHD5 PLIN5 PPI)
